Values after ≈ are worked out from the molar mass of the structure shown.
Assays:
[1] = tested on: Mycobacterium tuberculosis; test: Antitubercular activity against non-replicating Mycobacterium tuberculosis H37Rv expressing luxCDAB assessed as inhibition of bacterial growth incubated for 7 days under hypoxia conditions followed by incubation in normoxia conditions for 5 days by luminescence based analysis; format: functional; conditions: 288 h, time 12 day
[2] = Metabolic stability of the compound in CD-1 mouse liver microsomes assessed as parent compound remaining at 5 uM preincubated for 5 mins followed by NADPH addition and measured after 30 mins by LC-TOF/MS analysis; format: ADME, Microsome; conditions: time 35 min, read-out: Stability
How it was run: (§1)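 Mouse liver microsomes incubated with compound in the presence of NADPH. Read-out is % parent compound remaining after 30 min.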

[3] = Metabolic stability of the compound in CD-1 mouse liver microsomes at 5 uM by LC-TOF/MS analysis; format: ADME, Microsome; how it was run: as §1
[4] = AUC(last) in CD-1 mouse at 10 mg/kg, po by LC/MS/MS analysis; format: ADME, organism-based; design: dose 10 mg/kg, route po; conditions: in vivo
How it was run: (§2)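 CD1 mice dosed orally at 10 mg/kg (snapshot PK study). Plasma levels followed over 5 h by LC/MS/MS. T1/2, Cmax and AUC_last derived from the plasma profile.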

[5] = Half life in CD-1 mouse at 10 mg/kg, po by LC/MS/MS analysis; format: ADME, organism-based; conditions: in vivo; how it was run: as §2
[6] = Cmax in CD-1 mouse at 10 mg/kg, po by LC/MS/MS analysis; format: ADME, organism-based; design: dose 10 mg/kg, route po; conditions: in vivo; how it was run: as §2
[7] = tested on: Mycobacterium tuberculosis; test: Antitubercular activity against Mycobacterium tuberculosis H37Rv constitutively expressing GFP assessed as inhibition of bacterial growth at 20 uM incubated for 7 days by fluorescence based analysis; format: functional; conditions: 168 h, time 7 day
[8] = tested on: Mycobacterium tuberculosis; test: Antitubercular activity against replicating Mycobacterium tuberculosis H37Rv constitutively expressing GFP assessed as inhibition of bacterial growth under normoxia conditions incubated for 3 weeks by spot assay; format: functional; conditions: 504 h
[9] = tested on: Mycobacterium tuberculosis; test: Antitubercular activity against non-replicating Mycobacterium tuberculosis H37Rv constitutively expressing GFP assessed as inhibition of bacterial growth incubated for 7 days under hypoxic condition followed by incubation in aerobic conditions for 1 to 5 days by spot assay; format: functional; conditions: time 8-12 day
TGF-beta receptor type-1 = target: T1, TGF-beta receptor type-1 (Homo sapiens, UniProt P36897); test: Binding affinity to wild type human partial length TGFBR1 (D179 to M503 residues) expressed in bacterial expression system by KINOMEscan assay
T1 sequence (P36897 whole entry): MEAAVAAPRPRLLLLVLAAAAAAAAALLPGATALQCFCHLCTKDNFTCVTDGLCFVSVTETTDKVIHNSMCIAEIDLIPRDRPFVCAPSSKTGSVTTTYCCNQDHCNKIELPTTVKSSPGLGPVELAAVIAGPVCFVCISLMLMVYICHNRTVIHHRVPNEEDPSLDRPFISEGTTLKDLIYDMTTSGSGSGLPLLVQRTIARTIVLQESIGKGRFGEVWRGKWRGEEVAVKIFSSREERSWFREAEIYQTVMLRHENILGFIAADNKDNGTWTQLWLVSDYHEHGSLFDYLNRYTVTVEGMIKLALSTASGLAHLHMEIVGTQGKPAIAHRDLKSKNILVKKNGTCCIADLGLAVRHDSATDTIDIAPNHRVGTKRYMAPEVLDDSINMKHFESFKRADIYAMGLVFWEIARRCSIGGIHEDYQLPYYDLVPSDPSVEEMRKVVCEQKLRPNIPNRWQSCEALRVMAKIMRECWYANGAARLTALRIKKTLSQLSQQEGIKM

## CSc1cccc(Nc2nc(-c3cccc(C)n3)nc3ccccc23)c1
[1]
  MIC50: < 0.3 µM
  MIC90: 1.3 µM (≈ 0.466 µg/mL)

## c1cncc(-c2nc(Nc3ccncc3)c3ccccc3n2)c1
[1]
  MIC50: > 10 µM
  MIC90: > 10 µM

## Cc1cccc(-c2nc(Nc3ccc4c(c3)OCO4)c3ccccc3n2)n1
[1]
  MIC50: < 0.3 µM
  MIC90: 1.3 µM (≈ 0.463 µg/mL)
[2]
  remaining at 0.5 h, 5 µM: 30%
[3]
  Stability: Stable
[4]
  AUClast: 250 ng·h/mL
[5]
  t1/2: 3.4 h
[6]
  Cmax: 75 ng/mL

## Cc1csc(-c2nc(Nc3ccncc3)c3ccccc3n2)n1
[1]
  MIC50: > 10 µM
  MIC90: > 10 µM

## COc1cccc(-c2nc(Nc3ccncc3)c3ccccc3n2)n1
[1]
  MIC50: 5 µM (≈ 1.65 µg/mL)
  MIC90: > 10 µM

## CN1CCN(Cc2cccc(-c3ccc4c(Nc5ccc(Oc6ccccc6)cc5)ccnc4c3)c2)CC1
[7]
  inhibition at 20 µM: > 90%
[8]
  MIC90: 11 µM (≈ 5.51 µg/mL)
[9]
  MIC90: 6 µM (≈ 3 µg/mL)

## Cc1cccc(-c2nc(Nc3ccc4c(c3)ncn4C)c3ccccc3n2)n1
[1]
  MIC50: 1.3 µM (≈ 0.476 µg/mL)
  MIC90: 5 µM (≈ 1.83 µg/mL)
TGF-beta receptor type-1
  Kd: > 10 µM

## Cc1cccc(-c2nc(Nc3ccc4[nH]ncc4c3)c3ccccc3n2)n1
[1]
  MIC50: < 0.3 µM
  MIC90: 5 µM (≈ 1.76 µg/mL)
[2]
  remaining at 0.5 h, 5 µM: 9%
[3]
  Stability: Stable

## Cc1cccc(-c2nc(C)cc(Nc3ccncc3)n2)n1
[1]
  MIC50: < 1 µM
  MIC90: > 10 µM

## Clc1cccc(-c2nc(Nc3ccncc3)c3ccccc3n2)n1
[1]
  MIC50: < 1 µM
  MIC90: < 1 µM
[2]
  remaining at 0.5 h, 5 µM: 18%
[3]
  Stability: Stable

## Cc1ccc(NC(=O)c2ccnc(N3CCN(C)CC3)c2)cc1-c1ccc(C(=O)NCC2CC2)cc1
[7]
  inhibition at 20 µM: > 90%
[8]
  MIC50: 4 µM (≈ 1.93 µg/mL)
  MIC90: 6 µM (≈ 2.9 µg/mL)

## Cc1cccc(-c2nc(Nc3ccncc3)c3ccccc3n2)n1
[7]
  inhibition at 20 µM: > 90%
[8]
  MIC50: 16 µM (≈ 5.01 µg/mL)
  MIC90: 20 µM (≈ 6.27 µg/mL)
[9]
  MIC90: 1 µM (≈ 0.313 µg/mL)
[1]
  MIC50: < 0.3 µM
  MIC90: 0.3 µM (≈ 0.094 µg/mL)
TGF-beta receptor type-1
  Kd: 0.01 µM
[2]
  remaining at 0.5 h, 5 µM: 14%
[3]
  Stability: Stable
[4]
  AUClast: 75 ng·h/mL
[5]
  t1/2: 1.8 h
[6]
  Cmax: 60 ng/mL

## Nc1nc(-c2ccccn2)c(-c2ccnc3ccccc23)s1
[7]
  inhibition at 20 µM: > 90%
[8]
  MIC50: 13 µM (≈ 3.96 µg/mL)
  MIC90: 20 µM (≈ 6.09 µg/mL)
[9]
  MIC90: > 20 µM

## Cc1cccc(-c2nc(Nc3ccc4nn(C)nc4c3)c3ccccc3n2)n1
[1]
  MIC50: < 0.3 µM
  MIC90: 0.3 µM (≈ 0.11 µg/mL)
TGF-beta receptor type-1
  Kd: > 10 µM
[2]
  remaining at 0.5 h, 5 µM: 30%
[3]
  Stability: Stable
[4]
  AUClast: 440 ng·h/mL
[5]
  t1/2: 4.6 h
[6]
  Cmax: 150 ng/mL

## Fc1ccc(-c2c(-c3ccccn3)nc3n2CCS3)cc1
[7]
  inhibition at 20 µM: > 90%
[8]
  MIC50: 9 µM (≈ 2.68 µg/mL)
  MIC90: > 20 µM

## Cc1cccc(-c2cc(Nc3ccncc3)c3ccccc3n2)n1
[1]
  MIC50: 2.5 µM (≈ 0.781 µg/mL)
  MIC90: > 10 µM

## c1cnc(-c2nc(Nc3ccncc3)c3ccccc3n2)nc1
[1]
  MIC50: 2.5 µM (≈ 0.751 µg/mL)
  MIC90: > 10 µM

## COc1ccc2c(Nc3ccncc3)nc(-c3cccc(C)n3)nc2c1
[1]
  MIC50: 1 µM (≈ 0.343 µg/mL)
  MIC90: 2.5 µM (≈ 0.858 µg/mL)
[2]
  remaining at 0.5 h, 5 µM: 12%
[3]
  Stability: Stable

## Cc1cccc(-c2nc(Nc3ccc4ncccc4c3)c3ccccc3n2)n1
[1]
  MIC50: 0.3 µM (≈ 0.109 µg/mL)
  MIC90: 5 µM (≈ 1.82 µg/mL)

## Cc1cccc(-c2cc3ccccc3c(Nc3ccncc3)n2)n1
[1]
  MIC50: 1 µM (≈ 0.312 µg/mL)
  MIC90: > 10 µM

## Cn1cncc1-c1cc2c(Nc3ccc(OCc4ccccc4)cc3)ncnc2cn1
[7]
  inhibition at 20 µM: > 90%
[8]
  MIC50: 5 µM (≈ 2.04 µg/mL)
  MIC90: > 20 µM

## Cc1cccc(-c2nc(Nc3ccncc3)c3cc(O)ccc3n2)n1
[1]
  MIC50: 1 µM (≈ 0.329 µg/mL)
  MIC90: 2.5 µM (≈ 0.823 µg/mL)
[2]
  remaining at 0.5 h, 5 µM: 20%
[3]
  Stability: Stable

## Cc1cc(Nc2nc(-c3cccc(C)n3)nc3ccccc23)ccn1
[1]
  MIC50: < 0.3 µM
  MIC90: 1.3 µM (≈ 0.426 µg/mL)

## c1ccc2c(Nc3ccncc3)nc(-c3ccc4c(c3)OCO4)nc2c1
[1]
  MIC50: > 10 µM
  MIC90: > 10 µM

## CS(=O)(=O)CCNCc1coc(-c2ccc3ncnc(Nc4ccc(OCc5ccccc5)cc4)c3c2)c1 [GW566221A]
[7]
  inhibition at 20 µM: > 90%
[8]
  MIC90: 3 µM (≈ 1.59 µg/mL)
[9]
  MIC90: 7 µM (≈ 3.7 µg/mL)

## Cc1cccc(-c2nc(Nc3ccc4occc4c3)c3ccccc3n2)n1
[1]
  MIC50: < 0.3 µM
  MIC90: 1.3 µM (≈ 0.458 µg/mL)
TGF-beta receptor type-1
  Kd: > 10 µM

## Cc1cccc(-c2nc(Nc3ccc4scnc4c3)c3ccccc3n2)n1
[1]
  MIC50: < 0.3 µM
  MIC90: 1.3 µM (≈ 0.48 µg/mL)
TGF-beta receptor type-1
  Kd: > 10 µM
